Data on three compounds can be found in PMC4409786 (Cancer discovery, 2014).

Molecules are shown by their SMILES. pIC50: −log10 of the molar value. Structures can show the parent of a compound that is named as a salt. Bounds are passed on as bounds.

One data set has as its target hepsin (Homo sapiens, UniProt P05981). Kind of data set: Hepsin protease inhibition with optimal peptide substrate. It counts as biochemical. Put shortly:
(§1)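 Each enzyme is assayed with its optimal peptide substrate, and substrate concentrations are determined after 30 minutes.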

For a further data set, the target named is T1, matriptase (Homo sapiens, UniProt Q9Y5Y6).
T1 sequence (Q9Y5Y6 1-855): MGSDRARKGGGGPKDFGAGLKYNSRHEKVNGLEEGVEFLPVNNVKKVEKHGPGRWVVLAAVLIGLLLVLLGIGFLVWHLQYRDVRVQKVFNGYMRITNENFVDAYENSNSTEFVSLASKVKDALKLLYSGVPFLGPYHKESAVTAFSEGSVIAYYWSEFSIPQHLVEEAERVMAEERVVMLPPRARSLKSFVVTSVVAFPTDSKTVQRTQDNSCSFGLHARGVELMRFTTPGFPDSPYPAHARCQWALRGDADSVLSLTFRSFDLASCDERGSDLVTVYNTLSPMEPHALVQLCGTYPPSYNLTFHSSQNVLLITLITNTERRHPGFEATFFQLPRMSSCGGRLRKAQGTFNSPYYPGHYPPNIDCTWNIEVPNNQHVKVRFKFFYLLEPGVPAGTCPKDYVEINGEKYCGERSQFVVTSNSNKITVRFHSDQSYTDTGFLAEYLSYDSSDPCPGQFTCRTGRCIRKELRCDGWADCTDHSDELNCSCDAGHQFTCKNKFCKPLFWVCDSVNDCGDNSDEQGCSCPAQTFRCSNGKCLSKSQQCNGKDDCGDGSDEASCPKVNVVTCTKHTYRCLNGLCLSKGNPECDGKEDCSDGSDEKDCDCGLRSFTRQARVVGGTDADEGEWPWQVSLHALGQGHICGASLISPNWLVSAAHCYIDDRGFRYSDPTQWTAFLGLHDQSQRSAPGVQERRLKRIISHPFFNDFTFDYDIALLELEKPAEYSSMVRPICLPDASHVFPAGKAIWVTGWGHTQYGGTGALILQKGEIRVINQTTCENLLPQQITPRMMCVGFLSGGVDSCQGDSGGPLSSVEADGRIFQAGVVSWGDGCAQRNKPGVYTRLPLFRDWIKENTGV
The data set can be described thus: Matriptase protease inhibition with optimal peptide substrate. It is filed as biochemical. In outline: as §1

Another data set has as its system trypsin. The data set can be described thus: Trypsin inhibition. It counts as biochemical. The following applies: read-out: IC50 for trypsin.
For another data set, the target named is thrombin (Homo sapiens, UniProt P00734). Kind of data set: Thrombin inhibition. It is filed as biochemical.
Data set [1] relates to LNCaP cells. The data set can be described thus: In vitro cell toxicity, LNCaP. The following applies: 48-hour, 0μM to 250μM. It counts as cell-based.
The test system of data set [2] is DU145 cells. Kind of data set: In vitro cell toxicity, DU145. It is filed as cell-based. The settings on record: DU145, 48-hour, 0μM to 250μM.
The subject of the next data set is PC3 cells. Kind of data set: In vitro cell toxicity, PC3. It is filed as cell-based. The following applies: PC3, 48-hour, 0μM to 250μM.
For a further data set, the system named is HepG2 cells. The data set can be described thus: In vitro cell toxicity, HepG2. It is filed as cell-based. The settings on record: HepG2, 48-hour, 0μM to 250μM.
For another data set, the system named is DU145^TMPRSS2 cells. Kind of data set: Matrigel invasion assay, HGF-promoted. It is filed as cell-based. The following applies: DU145^TMPRSS2, p<0.01. Put shortly:
(§2)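 TMPRSS2 coding sequence is cloned and transfected into DU145 or PC3 cells, and stable lines are selected with antibiotic; vector-transfected cells are the controls. Invasion through Matrigel is measured with a commercial 96-well invasion kit, under standard culture (serum) conditions or with added HGF, alongside serum-free medium.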

For the next data set, the system named is PC-3^TMPRSS2 cells. The data set can be described thus: Matrigel invasion assay, HGF-promoted. It is filed as cell-based. The following applies: PC-3^TMPRSS2, p<0.01. Put shortly: as §2
Data set [3] concerns LNCaP cells. The data set can be described thus: HGF-induced invasion assay. It counts as cell-based. The settings on record: natively express TMPRSS2, p<0.01. In outline: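 Invasion through basement-membrane matrix, measured with a commercial 96-well invasion kit. LNCaP cells are exposed to exogenous paracrine-acting HGF and compared with serum-free medium.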
The subject of another data set is C4-2B cells. Kind of data set: HGF-induced invasion assay. The following applies: natively express TMPRSS2, p<0.01. It counts as cell-based.
The test system of another data set is TRAMP mice. The data set can be described thus: In vivo treatment of TRAMP mice: primary tumor and spontaneous metastasis. Also noted: species or system mouse. The settings on record: 30mg/kg intraperitoneal three times per week, p=0.04 versus vehicle.
Data set [4] deals with DU145 cells. Kind of data set: DU145 invasion with prostate fibroblast conditioned medium and TMPRSS2. It counts as cell-based.
Another data set deals with prostate bone metastasis. The settings on record: human clinical trials ref 42; cited from earlier work.

What is called pIC50 is the negative decadic logarithm of the IC50, by convention in mol/L.

hepsin, sequence (P05981 whole entry): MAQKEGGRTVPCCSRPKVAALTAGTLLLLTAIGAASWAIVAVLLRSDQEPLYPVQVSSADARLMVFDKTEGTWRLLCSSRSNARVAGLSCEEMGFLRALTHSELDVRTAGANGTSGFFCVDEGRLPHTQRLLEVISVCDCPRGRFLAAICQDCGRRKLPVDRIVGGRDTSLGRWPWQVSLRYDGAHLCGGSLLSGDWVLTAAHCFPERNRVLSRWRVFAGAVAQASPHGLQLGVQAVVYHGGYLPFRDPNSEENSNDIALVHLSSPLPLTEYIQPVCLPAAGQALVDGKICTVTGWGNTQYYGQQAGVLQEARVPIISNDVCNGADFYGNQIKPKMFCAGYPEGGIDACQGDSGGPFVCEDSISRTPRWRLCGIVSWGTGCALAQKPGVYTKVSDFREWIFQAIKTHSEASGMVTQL

For the compound `CN(Cc1cc(Br)cc(Br)c1N)C1CCCCC1` [BHH, bromhexine hydrochloride], the negative-log IC50 (pIC50) was 4.46 against hepsin, 4.24 on matriptase, less than 4.00 with trypsin and less than 4.00 against thrombin. In addition, the toxicity entry with LNCaP cells [1], with DU145 cells [2], in the data set on PC3 cells and in the data set on HepG2 cells was “No significant toxicity” each time. Further, the “migration and invasion phenotypes promoted by HGF” value in the data set with DU145^TMPRSS2 cells and in the data set on PC-3^TMPRSS2 cells was “significantly reduced” throughout. In addition, the HGF-induced invasion result in the data set with LNCaP cells [3] and with C4-2B cells was “significantly attenuated” throughout. The “incidence of distant metastasis to lung and liver sites” value with TRAMP mice was 20%.
Regarding `Cc1[nH]c(/C=C2\C(=O)Nc3ccc(S(=O)(=O)N(C)c4cccc(Cl)c4)cc32)c(C)c1C(=O)N1CCN(C)CC1` [SU11274], the “increase of cellular invasion by fibroblast conditioned medium and TMPRSS2” value in the data set with DU145 cells [4] is recorded as “abolished”.
`COc1cc2nccc(Oc3ccc(NC(=O)C4(C(=O)Nc5ccc(F)cc5)CC4)cc3)c2cc1OC` [cabozantinib]: the “prostate bone metastasis response” value with prostate bone metastasis is “Striking regressions”.
